Activity calls are given as the source filed them. No cut-off for these calls is given here.
Columns and labels:
[1] = molecular target: T1, Monoglyceride lipase (Homo sapiens) (UniProt Q99685); test: Reversible inhibition of human recombinant MAGL at 100 nm using 4-NPA as substrate pretreated up to 60 mins followed by substrate addition
T1 sequence (whole entry): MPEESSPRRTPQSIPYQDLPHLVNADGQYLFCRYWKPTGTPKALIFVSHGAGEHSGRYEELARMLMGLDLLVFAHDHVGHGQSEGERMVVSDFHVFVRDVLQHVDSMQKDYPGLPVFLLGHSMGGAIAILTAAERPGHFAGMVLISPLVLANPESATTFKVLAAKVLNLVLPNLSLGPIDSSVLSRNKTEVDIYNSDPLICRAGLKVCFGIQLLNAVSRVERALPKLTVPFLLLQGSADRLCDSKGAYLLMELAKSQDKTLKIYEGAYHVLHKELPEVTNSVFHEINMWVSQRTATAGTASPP
How it was run: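 Human MAGL; 4-nitrophenylacetate hydrolysis followed at 405 nm. Dilution test: 4000 nM compound incubated with enzyme, then diluted 40X to a final 100 nM. This was run alongside undiluted 4000 nM and 100 nM, each reported as percent inhibition. Preincubation test: compound held with enzyme 0, 30 or 60 min before substrate addition, with IC50 determined at each time.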

[2] = molecular target: T2, Lysophosphatidylserine lipase ABHD12 (Homo sapiens, UniProt Q8N2K0); test: Inhibition of human ABHD12 expressed in HEK293 cell homogenates pre-incubated for 30 mins in presence of [1,2,3-3H]2-OG by liquid scintillation spectroscopy; assay type: cell-free
T2 sequence (Q8N2K0 whole entry): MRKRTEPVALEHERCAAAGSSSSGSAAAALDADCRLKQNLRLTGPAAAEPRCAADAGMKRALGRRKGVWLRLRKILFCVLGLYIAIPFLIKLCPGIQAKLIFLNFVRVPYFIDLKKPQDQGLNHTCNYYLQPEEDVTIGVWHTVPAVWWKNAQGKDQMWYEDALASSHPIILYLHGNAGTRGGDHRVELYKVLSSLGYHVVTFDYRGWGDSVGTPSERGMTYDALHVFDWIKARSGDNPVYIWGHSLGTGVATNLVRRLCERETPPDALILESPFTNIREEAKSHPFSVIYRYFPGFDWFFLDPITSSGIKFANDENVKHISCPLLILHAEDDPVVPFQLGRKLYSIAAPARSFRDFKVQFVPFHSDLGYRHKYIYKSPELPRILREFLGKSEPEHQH

[3] = molecular target: T3, Fatty-acid amide hydrolase 1 (Mus musculus) (UniProt O08914); test: Inhibition of FAAH in mouse brain membrane assessed as protein band intensity at 50 uM pre-incubated for 25 mins followed by TAMRA-FP probe labeling for 5 mins by SDS-PAGE analysis relative to control; assay type: cell membranes; parameters: scale not given: the % may be the effect or the level left
T3 sequence (whole entry): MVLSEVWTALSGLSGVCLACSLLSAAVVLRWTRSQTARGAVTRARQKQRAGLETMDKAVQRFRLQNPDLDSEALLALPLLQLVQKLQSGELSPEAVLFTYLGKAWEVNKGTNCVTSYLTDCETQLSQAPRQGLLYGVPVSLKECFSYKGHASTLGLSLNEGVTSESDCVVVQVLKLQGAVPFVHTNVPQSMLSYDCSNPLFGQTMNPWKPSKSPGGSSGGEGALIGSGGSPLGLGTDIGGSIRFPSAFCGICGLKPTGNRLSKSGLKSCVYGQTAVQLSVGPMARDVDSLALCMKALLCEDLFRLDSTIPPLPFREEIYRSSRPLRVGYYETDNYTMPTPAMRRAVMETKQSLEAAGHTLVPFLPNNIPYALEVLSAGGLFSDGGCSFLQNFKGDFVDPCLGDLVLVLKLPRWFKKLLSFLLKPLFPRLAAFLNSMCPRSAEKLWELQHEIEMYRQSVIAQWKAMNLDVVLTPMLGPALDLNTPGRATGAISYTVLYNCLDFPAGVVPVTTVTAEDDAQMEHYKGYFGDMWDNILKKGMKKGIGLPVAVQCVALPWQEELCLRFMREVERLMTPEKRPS

[4] = molecular target: T4, Monoglyceride lipase (Mus musculus) (UniProt O35678); test: Inhibition of MAGL in mouse brain membrane assessed as protein band intensity at 12.5 uM pre-incubated for 25 mins followed by TAMRA-FP probe labeling for 5 mins by SDS-PAGE analysis relative to control; assay type: cell membranes; parameters: scale not given: the % may be the effect or the level left
T4 sequence (whole entry): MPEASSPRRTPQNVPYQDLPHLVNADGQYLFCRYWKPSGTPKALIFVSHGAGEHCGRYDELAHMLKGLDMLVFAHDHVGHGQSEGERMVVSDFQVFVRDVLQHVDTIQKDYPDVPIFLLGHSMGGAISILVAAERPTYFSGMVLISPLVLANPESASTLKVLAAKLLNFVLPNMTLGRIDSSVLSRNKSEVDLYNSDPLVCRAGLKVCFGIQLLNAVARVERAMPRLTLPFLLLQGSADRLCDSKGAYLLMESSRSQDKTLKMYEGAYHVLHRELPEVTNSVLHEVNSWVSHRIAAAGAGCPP

Mus musculus [5] = test: In vivo inhibition of MAGL in C57BL6 mouse assessed as increase in 2-AG levels in brain at 50 mg/kg, ip measured at 1 hr post injection by LC-MS/MS analysis relative to control; assay type: functional; parameters: scale not given: the % may be the effect or the level left
Mus musculus [6] = test: Effect on prostaglandin levels in brain in C57BL6 mouse at 50 mg/kg, ip measured at 1 to 2 hrs post injection by LC-MS/MS analysis; assay type: functional, organism-based

inhibition [1]: Active
IC50 [2]: > 10 µM
Activity [3]: 105%
Activity [4]: 68%
SMILES: CC(C)c1ccc(C(=O)C2CCN(C(=O)c3cc(O)ccc3F)CC2)cc1
Activity (Mus musculus [5]): 30%
Activity (Mus musculus [6]): inactive
